From ChEMBL document CHEMBL3259608, “Synthesis of a terphenyl substituted 4-aza-2,3-didehydropodophyllotoxin analogues as inhibitors of tubulin polymerization and apoptosis inducers” (Bioorg Med Chem, 2014)
The source made the active and inactive calls. The rule behind the calls is not given here.

Columns and labels:
[1] = test system: A549; test: Anticancer activity against human A549 cells after 48 hrs by MTT assay; type: functional, cell-based; conditions: A549, 48 h
Summary of the method: (§1)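 MTT assay: 1×10⁴ cells/well seeded in DMEM with 10% FBS, 24 h at 37°C in CO₂ before dosing. Compounds diluted in medium, vehicle control included, 48 h exposure. MTT (5 mg/mL stock) added for 4 h, formazan dissolved in DMSO, absorbance read at 540 nm. IC50 averaged from three individual experiments.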

[2] = test system: DU-145; test: Anticancer activity against human DU145 cells after 48 hrs by MTT assay; type: functional, cell-based; conditions: DU-145, 48 h; summary of the method: as §1
[3] = test system: HT-29; test: Anticancer activity against human HT-29 cells after 48 hrs by MTT assay; type: functional, cell-based; conditions: HT-29, 48 h; summary of the method: as §1
[4] = test system: ACHN; test: Anticancer activity against human ACHN cells after 48 hrs by MTT assay; type: functional, cell-based; summary of the method: as §1
[5] = test system: HeLa; test: Anticancer activity against human HeLa cells after 48 hrs by MTT assay; type: functional, cell-based; summary of the method: as §1
[6] = test system: A549; test: Cell cycle arrest in human A549 cells assessed as accumulation at sub-G1 phase at 0.5 uM after 48 hrs by propidium iodide staining-based flow cytometric analysis (reference value: 6.47%); type: functional
[7] = test system: A549; test: Cell cycle arrest in human A549 cells assessed as accumulation at sub-G1 phase at 1 uM after 48 hrs by propidium iodide staining-based flow cytometric analysis (reference value: 6.47%); type: functional
[8] = test system: A549; test: Cell cycle arrest in human A549 cells assessed as accumulation at G0/G1 phase at 1 uM after 48 hrs by propidium iodide staining-based flow cytometric analysis (reference value: 78.23%); type: functional
[9] = test system: A549; test: Cell cycle arrest in human A549 cells assessed as accumulation at S phase at 0.5 uM after 48 hrs by propidium iodide staining-based flow cytometric analysis (reference value: 3.57%); type: functional
[10] = molecular target: T1, Tubulin (Homo sapiens) (UniProt P68371+Q9H4B7+P0DPH7+P68366+Q13509+Q71U36+P04350+Q3ZCM7+P07437+P68363+Q9BQE3+Q6PEY2+Q13885+Q9BVA1+Q9BUF5); test: Inhibition of alpha-tubulin polymerization in human A549 cells at 1 uM after 48 hrs by immunohistochemical analysis; type: cell-based
Summary of the method: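 A549 cells on coverslips treated 48 h at 1 µM. Fixed in 4% paraformaldehyde for 20 min, permeabilised with 0.2% Triton X-100 for 5 min, then methanol overnight. Blocked in 1% BSA, anti-α-tubulin (1:1000) 2 h at room temperature, FITC anti-mouse secondary 1 h. Microtubule network integrity examined by fluorescence microscopy.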

[11] = test system: A549; test: Cell cycle arrest in human A549 cells assessed as accumulation at G0/G1 phase at 0.5 uM after 48 hrs by propidium iodide staining-based flow cytometric analysis (reference value: 78.23%); type: functional
[12] = test system: A549; test: Induction of apoptosis in human A549 cells assessed as DNA fragmentation at 1 uM after 48 hrs by agarose gel electrophoresis; type: functional, cell-based
Summary of the method: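 After 24 h settling, 1×10⁶ A549 cells/well treated 48 h at 1 µM. Pellet washed in PBS and lysed. Supernatant given SDS and RNase A for 2 h at 56°C, then proteinase K for 2 h at 37°C. DNA precipitated with ammonium acetate and cold ethanol at -80°C, washed in 80% ethanol, dissolved in TE. Laddering on 2% agarose gel.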

[13] = molecular target: T1, Tubulin (Homo sapiens); test: Inhibition of tubulin (unknown origin) polymerization at 3 uM measured for 1 hr by fluorescence assay relative to control; type: protein-complex assay
Summary of the method: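 Tubulin polymerization kit, fluorescence-reporter based. Reaction in PEM buffer with GTP, with or without compound at 3 µM final. Reporter incorporation followed as fluorescence increase (excitation 360 nm, emission 420 nm) for 1 h at 37°C. Mean of two experiments, each in triplicate.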

[14] = test system: A549; test: Cell cycle arrest in human A549 cells assessed as accumulation at G2/M phase at 0.5 uM after 48 hrs by propidium iodide staining-based flow cytometric analysis (reference value: 11.73%); type: functional
[15] = test system: A549; test: Induction of apoptosis in human A549 cells assessed as caspase-3 activation at 1 to 2 uM after 48 hrs by ELISA relative to control; type: functional
Summary of the method: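 Colorimetric caspase-3 kit used. A549 cells treated 48 h at 1 and 2 µM, pelleted, washed in PBS, lysed 15 min, spun 15 min. Supernatant assayed by ELISA-based readout, fold change versus untreated control. Mean of two experiments, each in triplicate.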

[16] = test system: A549; test: Cell cycle arrest in human A549 cells assessed as accumulation at G2/M phase at 1 uM after 48 hrs by propidium iodide staining-based flow cytometric analysis (reference value: 11.73%); type: functional
[17] = test system: A549; test: Induction of apoptosis in human A549 cells assessed as nuclear condensation at 1 uM after 48 hrs by Hoechst staining-based fluorescence microscopic analysis; type: functional, cell-based
Summary of the method: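 10,000 A549 cells on coverslips, 24 h, then fresh medium with compound at 1 µM for 48 h. Vehicle control 0.001% DMSO. Hoechst 33258 added with 4% paraformaldehyde for 30 min at 37°C. Random fields imaged by fluorescence microscopy and scored qualitatively for chromatin condensation and nuclear fragmentation.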

[18] = test system: A549; test: Cell cycle arrest in human A549 cells assessed as accumulation at S phase at 1 uM after 48 hrs by propidium iodide staining-based flow cytometric analysis (reference value: 3.57%); type: functional
[19] = molecular target: Tubulin; test: Inhibition of tubulin (unknown origin) polymerization measured for 1 hr by fluorescence assay; type: protein-complex assay, Homo sapiens

SMILES	IC50 [1] [µM]	IC50 [2] [µM]	IC50 [3] [µM]	IC50 [4] [µM]	IC50 [5] [µM]	Activity [6] [%]	Activity [7] [%]	Activity [8] [%]	Activity [9] [%]	inhibition [10]	Activity [11] [%]	Activity [12]	inhibition [13] [%]	Activity [14] [%]	fold change (FC) [15]	Activity [16] [%]	Activity [17]	Activity [18] [%]	IC50 [19] [µM]
O=C1OCC2=C1C(c1ccc(-c3ccc(-c4cc(F)cc(F)c4)cc3)cc1)c1c(-c3ccccc3)n[nH]c1N2 (stereo unspecified)	6.72	10	5.83	14.1	8.12														
O=C1OCC2=C1C(c1ccc(-c3ccc(-c4ccc(OC(F)(F)F)cc4)cc3)cc1)c1c(ccc3cn[nH]c13)N2 (stereo unspecified)	0.87	0.98	1	0.95	1.24	1.08	1.01	38.41	2.39	Active	64.52	Active	60.1	32.01	3	58.23	Active	2.35	2.95
O=C1OCC2=C1C(c1ccc(-c3ccc(-c4cc(F)cc(Cl)c4)cc3)cc1)c1c(ccc3cn[nH]c13)N2 (stereo unspecified)	7.41	12.6	9.42	9.33	7.53														
O=C1OCC2=C1C(c1ccc(-c3ccc(-c4ccc(F)cc4)cc3)cc1)c1cc3[nH]ccc3cc1N2 (stereo unspecified)	4.36	7.24	8.91	5.75	9.54														
O=C1OCC2=C1C(c1ccc(-c3ccc(-c4cc(F)c(F)c(F)c4)cc3)cc1)c1cc3[nH]ccc3cc1N2 (stereo unspecified)	5.49	13.2	6.6	6.45	10.5														
O=C1OCC2=C1C(c1ccc(-c3ccc(-c4cc(F)c(F)c(F)c4)cc3)cc1)c1c(ccc3cn[nH]c13)N2 (stereo unspecified)	3.98	6.91	8.91	7.41	5.49														
COc1cc([C@@H]2c3cc4c(cc3[C@@H](O[C@@H]3O[C@@H]5CO[C@@H](C)O[C@H]5[C@H](O)[C@H]3O)[C@H]3COC(=O)[C@H]23)OCO4)cc(OC)c1O [ETOPOSIDE]	2.45	3.17	1.47	2.04	2.75	4.93	4.01	46.09	4.24		70.74			20.09		46.14		3.76	
O=C1OCC2=C1C(c1ccc(-c3ccc(-c4cc(F)c(F)c(F)c4)cc3)cc1)c1c(-c3ccccc3)n[nH]c1N2 (stereo unspecified)	4.36	6.5	6.45	7.52	7.07														
O=C1OCC2=C1C(c1ccc(-c3ccc(-c4cc(F)cc(F)c4)cc3)cc1)c1cc3[nH]ccc3cc1N2 (stereo unspecified)	5.49	8.7	6.45	5.75	8.51														
O=C1OCC2=C1C(c1ccc(-c3ccc(-c4ccc(F)cc4)cc3)cc1)c1c(-c3ccccc3)n[nH]c1N2 (stereo unspecified)	1.47	4.16	3.31	2.18	3.8														
O=C1OCC2=C1C(c1ccc(-c3ccc(-c4ccc(F)cc4)cc3)cc1)c1c(ccc3cn[nH]c13)N2 (stereo unspecified)	0.95	1.44	1.69	1.47	1.94														
O=C1OCC2=C1C(c1ccc(-c3ccc(-c4ccc(OC(F)(F)F)cc4)cc3)cc1)c1c(-c3ccccc3)n[nH]c1N2 (stereo unspecified)	0.98	1.12	1.77	4.07	2.23														
O=C1OCC2=C1C(c1ccc(-c3ccc(-c4cc(F)cc(F)c4)cc3)cc1)c1c(ccc3cn[nH]c13)N2 (stereo unspecified)	0.91	1.28	1.02	0.95	1.23	1.27	1.22	41.23	4.39	Active	69.78	Active	51.3	24.56	3	52.34	Active	5.21	2.74
O=C1OCC2=C1C(c1ccc(-c3ccc(-c4cc(F)cc(Cl)c4)cc3)cc1)c1cc3[nH]ccc3cc1N2 (stereo unspecified)	2.55	4.78	8.7	2.95	3.16														
O=C1OCC2=C1C(c1ccc(-c3ccc(-c4cc(F)cc(Cl)c4)cc3)cc1)c1c(-c3ccccc3)n[nH]c1N2 (stereo unspecified)	2.88	5.75	6.3	3.16	6.02														
COc1cc([C@@H]2c3cc4c(cc3[C@H](O)[C@H]3COC(=O)[C@H]23)OCO4)cc(OC)c1OC [PODOFILOX]	3.09	3.21	2.29	1.93									52						
O=C1OCC2=C1C(c1ccc(-c3ccc(-c4ccc(C(F)(F)F)cc4)cc3)cc1)c1cc3[nH]ccc3cc1N2 (stereo unspecified)	10	12.6	7.41	7.58	16.6														
O=C1OCC2=C1C(c1ccc(-c3ccc(-c4ccc(OC(F)(F)F)cc4)cc3)cc1)c1cc3[nH]ccc3cc1N2 (stereo unspecified)	5.12	6.02	9.33	5.37	7.41														
O=C1OCC2=C1C(c1ccc(-c3ccc(-c4ccc(C(F)(F)F)cc4)cc3)cc1)c1c(-c3ccccc3)n[nH]c1N2 (stereo unspecified)	5.75	6.45	8.51	5.24	6.16														
O=C1OCC2=C1C(c1ccc(-c3ccc(-c4ccc(C(F)(F)F)cc4)cc3)cc1)c1c(ccc3cn[nH]c13)N2 (stereo unspecified)	1.16	4.89	2.39	2.75	7.09														
